For 28 compounds, IC50 and half-life results are on record in ChEMBL document CHEMBL1926544, “Tyrosine-based 1-(S)-[3-hydroxy-2-(phosphonomethoxy)propyl]cytosine and -adenine ((S)-HPMPC and (S)-HPMPA) prodrugs: synthesis, stability, antiviral activity, and in vivo transport studies” (J Med Chem, 2011).

In one data set the test system is Human betaherpesvirus 5. Briefly: Antiviral activity against HCMV Towne infected in HFF cells incubated for 10 days by plaque reduction assay. Format: functional, organism-based. The essentials:
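Towne strain (plaque-purified P0) on HFF cells, about 100 plaques per well. Drug overlay (100 µM down to 0.03 µM), about 10 days incubation, crystal violet staining, microscopic plaques counted. IC50 from regression of % plaque reduction versus no-drug wells. Duplicate; ganciclovir as positive control.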

In the next data set the test system is Human alphaherpesvirus 1. Briefly: Antiviral activity against HSV1 KOS infected in HFF cells incubated for 3 days by plaque reduction assay. Type of data set: functional, organism-based. A digest of the protocol: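 HFF monolayer plaque reduction, about 100 plaques per well. Drug overlay (100 µM down to 0.03 µM), about 3 days incubation, crystal violet staining, macroscopic plaques counted. IC50 from regression of % plaque reduction relative to no-drug wells. Duplicate; acyclovir run as positive control.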

The test system of another data set is KB. Briefly: Cytotoxicity against human KB cells after 48 hrs by crystal violet staining based spectrophotometric analysis. Type of data set: cell-based. A digest of the protocol: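 KB cells at 5000 per well, left overnight at 37 °C. Compound added at eight concentrations in triplicate, 48 h at 37 °C in CO2 (two population doublings). Cells ethanol-fixed and crystal violet stained; dye eluted with acidified ethanol, read at 570 nm. IC50 by regression of % inhibition against log concentration.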

For a further data set, the system named is HFF. The data set can be described thus: Cytotoxicity against HFF cells after 48 hrs by visual cytotoxicity observation assay. Type of data set: cell-based, Homo sapiens. Conditions: Homo sapiens, HFF, 48 h.
Data set [1] can be described thus: Antiviral activity against Cowpox virus Brighton infected in HFF cells incubated for 3 days by plaque reduction assay. Format: functional, cell-based, Cowpox virus (Brighton Red).
The next data set concerns Vaccinia virus. The data set can be described thus: Antiviral activity against Vaccinia virus Copenhagen infected in HFF cells incubated for 3 days by plaque reduction assay. Format: functional, organism-based, Orthopoxvirus vaccinia.
A short description of data set [2]: Half life in phosphate buffer at pH 7.4 at 37 degC assessed as half life by LC/MS analysis. Type of data set: physicochemical.
Data set [3] in a line: Half life in Sprague-Dawley rat intestinal homogenate at pH 6.5 by LC/MS analysis. Type of data set: ADME, tissue-based, Intestine. A digest of the protocol: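 Compound stock (1 mg/ml, 400 µL) mixed with 260 µL buffer and 140 µL homogenate, 37 °C. Samples taken over time, quenched with methanol, centrifuged, supernatant analysed by LC-MS (C18, acetonitrile gradient in ammonium acetate pH 5.5). Run separately for each phosphorus diastereomer.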

Data set [4] is described as follows: Half life in phosphate buffer at pH 6.5 at 37 degC by LC/MS analysis. Type of data set: physicochemical.
Where [5] appears, read: Human betaherpesvirus 5, Towne, HFF, 240 h.
Where [6] appears, read: Human alphaherpesvirus 1, KOS, HFF, 72 h.
Setting [7] is: Orthopoxvirus vaccinia, Copenhagen, HFF, 72 h.

pIC50: −log10 of the molar value.

In the case of `Nc1ncnc2c1ncn2C[C@H]1COP(=O)(O)CO1`, the pIC50 is 5.89 in the data set with Human betaherpesvirus 5 (setting [5]); 4.52 in the data set on Human alphaherpesvirus 1 (setting [6]); less than 4.00 in the data set on KB; 4.00 with HFF; 6.22 in [1] (Cowpox virus, HFF, 72 h); 6.00 with Vaccinia virus (setting [7]).

For `CC(C)CNC(=O)[C@@H](N)Cc1ccc(OP(=O)(O)CO[C@H](CO)Cn2cnc3c(N)ncnc32)cc1`, the pIC50 in the data set with Human betaherpesvirus 5 (setting [5]) was 6.54; in the data set with Human alphaherpesvirus 1 (setting [6]), 4.35; in the data set with KB, less than 4.00; with HFF, 4.00; in data set [1] (Cowpox virus, HFF, 72 h) it was 5.52; with Vaccinia virus (setting [7]), 6.30.

Take `COC(=O)[C@@H](N)Cc1ccc(O[P@@]2(=O)CO[C@@H](Cn3ccc(N)nc3=O)CO2)cc1`: the half-life in data set [2] was 2.02 h; in data set [3], less than 0.5 h; in data set [4] it was 4.27 h.

Turning to `COC(=O)[C@@H](N)Cc1ccc(O[P@]2(=O)CO[C@@H](Cn3ccc(N)nc3=O)CO2)cc1`, the half-life was 0.317 h in data set [2], less than 0.5 h in data set [3] and 0.933 h in [4].

Regarding `COC(=O)[C@H](N)Cc1ccc(O[P@@]2(=O)CO[C@@H](Cn3ccc(N)nc3=O)CO2)cc1`, the half-life in data set [2] was 2.1 h; in data set [3], 3.5 h; in [4] it was 6.42 h.

Turning to `COC(=O)[C@H](N)Cc1ccc(O[P@]2(=O)CO[C@@H](Cn3ccc(N)nc3=O)CO2)cc1`, the half-life in data set [2] was 0.35 h; in data set [3], 1.2 h; in data set [4], 1.52 h.

`CC(C)OC(=O)[C@@H](N)Cc1ccc(O[P@@]2(=O)CO[C@@H](Cn3ccc(N)nc3=O)CO2)cc1`: the half-life in [2] is 3.98 h; in data set [3], less than 0.5 h; in [4], 12.8 h.

Consider `CC(C)OC(=O)[C@@H](N)Cc1ccc(O[P@]2(=O)CO[C@@H](Cn3ccc(N)nc3=O)CO2)cc1`, for which the half-life in data set [2] is 0.367 h; in data set [3], less than 0.5 h; in data set [4], 2.02 h.

Turning to `CC(C)(C)NC(=O)[C@H](N)Cc1ccc(O[P@@]2(=O)CO[C@@H](Cn3ccc(N)nc3=O)CO2)cc1`, the half-life in [2] worked out at 10.5 h; in data set [3] it was 28.9 h; in data set [4], 28.9 h.

As to `COC(=O)[C@@H](N)Cc1ccc(O[P@@]2(=O)CO[C@@H](Cn3cnc4c(N)ncnc43)CO2)cc1`, the half-life is less than 0.5 h in data set [3] and 5.5 h in [4].

Consider `COC(=O)[C@@H](N)Cc1ccc(O[P@]2(=O)CO[C@@H](Cn3cnc4c(N)ncnc43)CO2)cc1`, for which the figures for the half-life in [3] and in [4] were less than 0.5 h and 0.917 h, respectively.

As to `Nc1ncnc2c1ncn2C[C@@H](CO)OCP(=O)(O)O`, the pIC50 was 6.39 in the data set on Human betaherpesvirus 5 (setting [5]); 4.46 in the data set on Human alphaherpesvirus 1 (setting [6]); less than 4.00 in the data set on KB; 4.00 in the data set with HFF; 5.40 in data set [1] (Cowpox virus, HFF, 72 h); 5.70 in the data set with Vaccinia virus (setting [7]).

`C/C(=N\NC(N)=S)c1ccccn1` had a pIC50 with KB of 5.52.

`COC(=O)[C@@H](N)Cc1ccc(OP2(=O)CO[C@@H](Cn3ccc(N)nc3=O)CO2)cc1` (mixture of isomers): the pIC50 is 6.64 in the data set on Human betaherpesvirus 5 (setting [5]); 4.60 in the data set on Human alphaherpesvirus 1 (setting [6]); less than 4.00 with KB; less than 4.00 in the data set on HFF; 4.30 in data set [1] (Cowpox virus, HFF, 72 h); 5.40 in the data set with Vaccinia virus (setting [7]).

Consider `COC(=O)[C@H](N)Cc1ccc(OP2(=O)CO[C@@H](Cn3ccc(N)nc3=O)CO2)cc1` (mixture of isomers), for which the negative logarithm of the IC50 (pIC50) in the data set with Human betaherpesvirus 5 (setting [5]) was 6.70; with Human alphaherpesvirus 1 (setting [6]), 4.46; with KB, less than 4.00; in the data set on HFF, less than 4.00; in [1] (Cowpox virus, HFF, 72 h) it was 4.46; in the data set on Vaccinia virus (setting [7]), 4.60.

For the compound `CC(C)(C)NC(=O)[C@H](N)Cc1ccc(OP2(=O)CO[C@@H](Cn3ccc(N)nc3=O)CO2)cc1` (mixture of isomers), the negative-log IC50 (pIC50) in the data set with Human betaherpesvirus 5 (setting [5]) was greater than 7.00; in the data set with Human alphaherpesvirus 1 (setting [6]), 5.82; in the data set on KB, less than 4.00; with HFF, less than 4.00; in [1] (Cowpox virus, HFF, 72 h) it was 4.70; in the data set on Vaccinia virus (setting [7]), 5.00.

Regarding `COC(=O)[C@H](Cc1ccc(OP2(=O)CO[C@@H](Cn3ccc(N)nc3=O)CO2)cc1)NC(=O)[C@@H](N)C(C)C` (mixture of isomers), the negative logarithm of the IC50 (pIC50) in the data set with Human betaherpesvirus 5 (setting [5]) is greater than 7.00; in the data set with Human alphaherpesvirus 1 (setting [6]), 4.82; in the data set on KB, less than 4.00; in data set [1] (Cowpox virus, HFF, 72 h) it was 4.52; with Vaccinia virus (setting [7]), 4.70.

As to `COC(=O)[C@H](Cc1ccc(OP2(=O)CO[C@@H](Cn3cnc4c(N)ncnc43)CO2)cc1)NC(=O)[C@@H](N)C(C)C` (mixture of isomers), the pIC50 in the data set with Human betaherpesvirus 5 (setting [5]) was 6.52; in the data set with Human alphaherpesvirus 1 (setting [6]) it was 4.46; with KB, less than 4.00; in the data set with HFF, less than 4.00; in data set [1] (Cowpox virus, HFF, 72 h) it was 5.10; in the data set on Vaccinia virus (setting [7]), 5.40.

`CC(C)OC(=O)[C@@H](N)Cc1ccc(OP2(=O)CO[C@@H](Cn3ccc(N)nc3=O)CO2)cc1` (mixture of isomers; form 1): the pIC50 was 6.92 in the data set on Human betaherpesvirus 5 (setting [5]); 4.70 in the data set with Human alphaherpesvirus 1 (hff); less than 4.00 in the data set with KB; less than 4.00 in the data set on HFF; 4.40 in [1] (hff); 4.52 in the data set with Vaccinia virus (hff).

On to `COC(=O)[C@@H](N)Cc1ccc(OP2(=O)CO[C@@H](Cn3cnc4c(N)ncnc43)CO2)cc1` (mixture of isomers; form 1), for which the negative-log IC50 (pIC50) was 6.35 in the data set with Human betaherpesvirus 5 (setting [5]); 4.60 with Human alphaherpesvirus 1 (setting [6]); less than 4.00 in the data set with KB; less than 4.00 in the data set with HFF; 5.15 in data set [1] (Cowpox virus, HFF, 72 h); 5.52 in the data set with Vaccinia virus (setting [7]).

Regarding `CC(C)CNC(=O)[C@@H](N)Cc1ccc(OP2(=O)CO[C@@H](Cn3cnc4c(N)ncnc43)CO2)cc1` (mixture of isomers; form 1), the pIC50 with Human betaherpesvirus 5 (hff) is 6.52; in the data set with Human alphaherpesvirus 1 (setting [6]), 4.30; in the data set on KB, less than 4.00; in the data set on HFF, less than 4.00; in data set [1] (hff), 5.15; in the data set on Vaccinia virus (hff), 5.35.

Turning to `COC(=O)[C@@H](N)Cc1ccc(OP2(=O)CO[C@@H](Cn3cnc4c(N)ncnc43)CO2)cc1` (mixture of isomers; form 2), the negative-log IC50 (pIC50) was 4.46 with Human alphaherpesvirus 1 (hff) and 5.46 in data set [1] (hff).

On to `CC(C)OC(=O)[C@@H](N)Cc1ccc(OP2(=O)CO[C@@H](Cn3ccc(N)nc3=O)CO2)cc1` (mixture of isomers; form 2), for which the pIC50 in the data set with Human betaherpesvirus 5 (hff) was 6.66; with Human alphaherpesvirus 1 (hff), 5.52; in data set [1] (hff), 5.00; with Vaccinia virus (hff), 5.10.

Turning to `CC(C)CNC(=O)[C@@H](N)Cc1ccc(OP2(=O)CO[C@@H](Cn3cnc4c(N)ncnc43)CO2)cc1` (mixture of isomers; form 3), the negative logarithm of the IC50 (pIC50) with Human betaherpesvirus 5 (hff) is 6.26; in data set [1] (hff), 5.60; with Vaccinia virus (hff), 6.00.

As for `Nc1nc2c(ncn2COCCO)c(=O)[nH]1` [ACYCLOVIR], the pIC50 with Human alphaherpesvirus 1 (setting [6]) is 6.22.

Turning to `Nc1ccn(C[C@@H](CO)OCP(=O)(O)O)c(=O)n1` [CIDOFOVIR], the pIC50 was 6.55 with Human betaherpesvirus 5 (setting [5]); less than 4.00 in the data set with KB; 4.00 in the data set with HFF; 4.52 in data set [1] (Cowpox virus, HFF, 72 h).

Take `Nc1ccn(C[C@H]2COP(=O)(O)CO2)c(=O)n1` [CYCLIC CIDOFOVIR]: the negative logarithm of the IC50 (pIC50) is 4.30 in the data set with Human alphaherpesvirus 1 (setting [6]); less than 4.00 with KB; less than 4.00 in the data set on HFF; 4.52 in [1] (Cowpox virus, HFF, 72 h).

As for `Nc1nc2c(ncn2COC(CO)CO)c(=O)[nH]1` [GANCICLOVIR], the pIC50 in the data set with Human betaherpesvirus 5 (setting [5]) is 6.85; in the data set with HFF, less than 4.00.
